What was measured:
[1] = test system: RA patients with an inadequate response to MTX; assay: Study 1; format: in vivo, human
How it was run: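 Randomized, double-blind, placebo-controlled trial at one site, 36 RA patients. Patients had MTX for ≥6 months and a stable 7.5–25 mg/week dose for ≥4 weeks, continued throughout. Oral capsules for 4 weeks: 200 mg once daily or 100 mg twice daily. ACR20/50/70 responses, DAS28-CRP and ACR core components (pain VAS, HAQ DI) scored as change from baseline. Intent-to-treat population.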

[2] = Studies 1 and 2, steady‐state plasma PK of filgotinib and its major metabolite; format: in vivo, human; conditions: for Cmax / Tmax / AUC: human, plasma, oral
How it was run: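 RA patients on stable methotrexate took oral test compound or placebo capsules for 4 weeks: 200 mg once daily or 100 mg twice daily (study 1), or 30, 75, 150 or 300 mg once daily (study 2). In a subset (12 and 15 patients), plasma parent and major metabolite were sampled predose and 1, 2, 3, 5 and 8 h after the morning dose, at week 2 or 4. Descriptive statistics were calculated by dose.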

JAK‐1 relative to JAK‐2 = conditions: human whole blood assays; cited from earlier work
[3] = test system: VCAM‐1, ICAM‐1, MMP‐3, haptoglobin, IL‐18, YKL‐40; assay: Study 2, PD marker proteins in plasma; format: in vivo, human; conditions: 75, 150, or 300 mg, after 4 weeks
How it was run: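 Plasma taken at baseline and week 4 from all study 2 participants. Dosed once daily for 4 weeks. YKL-40 measured by ELISA; VCAM-1, ICAM-1, MMP-3, haptoglobin and IL-18 quantified by a second technology at a service laboratory. Each patient normalized to own baseline, expressed as percent change. Mean ± SEM; Kruskal-Wallis test with Dunn's post hoc test.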

RA patients = assay: Study 2, treatment‐emergent adverse events; format: in vivo, human
How it was run: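 Both double-blind, placebo-controlled trials in RA patients on stable MTX. Oral capsules daily for 4 weeks, with 7–10-day follow-up: 200 mg once daily or 100 mg twice daily (study 1); 30, 75, 150 or 300 mg once daily (study 2). At every visit: AEs, vital signs, hematology, serum biochemistry, coagulation and urinalysis. EKG at baseline and follow-up, plus week 4 in study 1. Safety population, descriptive treatment-emergent AE summaries.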

[4] = cited from earlier work

## O=C(Nc1nc2cccc(-c3ccc(CN4CCS(=O)(=O)CC4)cc3)n2n1)C1CC1 [Filgotinib]
[1]; 100 mg twice daily, study 1
  ACR20 responders at week 4: 11 (91.7) no. (%)
  ACR50 responders at week 4: 4 (33.3) no. (%)
  DAS28‐CRP, mean change from baseline at week 4: −2.81
  HAQ DI score, mean change from baseline at week 4: −0.52
  Patient's assessment of pain, mean change from baseline at week 4: −29.8 0–10‐cm VAS
  Patient's global assessment of disease activity, mean change from baseline at week 4: −25.8 0–10‐cm VAS
  Physician's global assessment of disease activity, mean change from baseline at week 4: −35.0 0–10‐cm VAS
  Remission rate (DAS28‐CRP <2.6) at week 4: 3 (25.0) no. (%)
  SJC66, mean change from baseline at week 4: −15.4
  Serum CRP, mean change from baseline at week 4: -13.84 mg/L
  TJC68, mean change from baseline at week 4: −36.3
[1]; 200 mg once daily and 100 mg twice daily, study 1
  time to normalization of serum CRP level: ≤ 1 week
[1]; 200 mg once daily, study 1
  ACR20 responders at week 4: 9 (75.0) no. (%)
  ACR50 responders at week 4: 2 (16.7) no. (%)
  DAS28‐CRP, mean change from baseline at week 4: −2.23
  HAQ DI score, mean change from baseline at week 4: −0.57
  Patient's assessment of pain, mean change from baseline at week 4: −24.3 0–10‐cm VAS
  Patient's global assessment of disease activity, mean change from baseline at week 4: −23.8 0–10‐cm VAS
  Physician's global assessment of disease activity, mean change from baseline at week 4: −26.7 0–10‐cm VAS
  Remission rate (DAS28‐CRP <2.6) at week 4: 2 (16.7) no. (%)
  SJC66, mean change from baseline at week 4: −12.8
  Serum CRP, mean change from baseline at week 4: -35.05 mg/L
  TJC68, mean change from baseline at week 4: −23.1
[1]; study 1, all filgotinib‐treated patients, end of 4 weeks
  patients achieving an ACR20 response: > 83%
[2]; 30–300 mg range
  dose proportionality of PK: essentially dose proportional
[2]; 30 mg
  Cmax: 71.6 ng/mL
  Tmax: 1 h
[2]; 30 mg, AUCtau of filgotinib, steady state, 30 mg once daily, study 2, arithmetic mean (coefficient of variation)
  AUC: 1340 ng·h/mL
[2]; 75 mg
  Cmax: 492 ng/mL
[2]; 100 mg
  Cmax: 730 ng/mL
[2]; 100 mg, AUCtau of filgotinib, steady state, 100 mg twice daily, study 1, arithmetic mean (coefficient of variation)
  AUC: 2470 ng·h/mL
[2]; 150 mg
  Cmax: 1160 ng/mL
  Tmax: 1 h
[2]; 150 mg, AUCtau of filgotinib, steady state, 150 mg once daily, study 2, arithmetic mean (coefficient of variation)
  AUC: 6440 ng·h/mL
[2]; 150 mg, AUCtau, other 4 patients, 150 mg once daily, study 2
  AUC: 4790 to 5290 ng·h/mL
[2]; 200 mg
  Cmax: 1430 ng/mL
[2]; 200 mg, AUCtau of filgotinib, steady state, 200 mg once daily, study 1, arithmetic mean (coefficient of variation)
  AUC: 5380 ng·h/mL
[2]; 300 mg
  Cmax: 1340 ng/mL
[2]; 300 mg, AUCtau of filgotinib, steady state, 300 mg once daily, study 2, arithmetic mean (coefficient of variation)
  AUC: 7710 ng·h/mL
[2]; in vivo
  time of dosing to attain steady state: ≤ 2 days
JAK‐1 relative to JAK‐2
  selectivity for inhibition of JAK‐1 relative to JAK‐2: ~30 fold
[3]
  effect on levels of circulating PD markers: dose‐dependent effect
RA patients; 30 mg once daily
  treatment-related TEAE: Abdominal discomfort: 0 number (%) of patients
  treatment-related TEAE: Abdominal pain, upper: 0 number (%) of patients
  treatment-related TEAE: Aspartate aminotransferase increased: 1 (5.9) number (%) of patients
  treatment-related TEAE: Blood amylase increased: 0 number (%) of patients
  treatment-related TEAE: Blood and lymphatic system disorders: 0 number (%) of patients
  treatment-related TEAE: Blood triglycerides increased: 1 (5.9) number (%) of patients
  treatment-related TEAE: Cystitis, noninfectious: 0 number (%) of patients
  treatment-related TEAE: Duodenogastric reflux: 0 number (%) of patients
  treatment-related TEAE: Ear and labyrinth disorders: 0 number (%) of patients
  treatment-related TEAE: Gastrointestinal disorders: 1 (5.9) number (%) of patients
  treatment-related TEAE: Gastrointestinal pain: 0 number (%) of patients
  treatment-related TEAE: General disorders and administration site reactions: 0 number (%) of patients
  treatment-related TEAE: Gingival bleeding: 0 number (%) of patients
  treatment-related TEAE: Infections and infestations: 0 number (%) of patients
  treatment-related TEAE: Laboratory findings: 2 (11.8) number (%) of patients
  treatment-related TEAE: Lipase increased: 0 number (%) of patients
  treatment-related TEAE: Musculoskeletal and connective tissue disorders: 0 number (%) of patients
  treatment-related TEAE: Nervous system disorders: 0 number (%) of patients
  treatment-related TEAE: Renal and urinary disorders: 0 number (%) of patients
RA patients; 75 mg once daily
  treatment-related TEAE: Abdominal discomfort: 0 number (%) of patients
  treatment-related TEAE: Abdominal pain, upper: 0 number (%) of patients
  treatment-related TEAE: Aspartate aminotransferase increased: 0 number (%) of patients
  treatment-related TEAE: Blood amylase increased: 0 number (%) of patients
  treatment-related TEAE: Blood and lymphatic system disorders: 1 (4.5) number (%) of patients
  treatment-related TEAE: Blood triglycerides increased: 0 number (%) of patients
  treatment-related TEAE: Cystitis, noninfectious: 0 number (%) of patients
  treatment-related TEAE: Duodenogastric reflux: 1 (4.5) number (%) of patients
  treatment-related TEAE: Ear and labyrinth disorders: 0 number (%) of patients
  treatment-related TEAE: Gastrointestinal disorders: 2 (9.1) number (%) of patients
  treatment-related TEAE: Gastrointestinal pain: 0 number (%) of patients
  treatment-related TEAE: General disorders and administration site reactions: 0 number (%) of patients
  treatment-related TEAE: Gingival bleeding: 1 (4.5) number (%) of patients
  treatment-related TEAE: Infections and infestations: 0 number (%) of patients
  treatment-related TEAE: Laboratory findings: 0 number (%) of patients
  treatment-related TEAE: Lipase increased: 0 number (%) of patients
  treatment-related TEAE: Musculoskeletal and connective tissue disorders: 0 number (%) of patients
  treatment-related TEAE: Nervous system disorders: 0 number (%) of patients
  treatment-related TEAE: Renal and urinary disorders: 0 number (%) of patients
RA patients; 150 mg once daily
  treatment-related TEAE: Abdominal discomfort: 0 number (%) of patients
  treatment-related TEAE: Abdominal pain, upper: 0 number (%) of patients
  treatment-related TEAE: Aspartate aminotransferase increased: 0 number (%) of patients
  treatment-related TEAE: Blood amylase increased: 0 number (%) of patients
  treatment-related TEAE: Blood and lymphatic system disorders: 0 number (%) of patients
  treatment-related TEAE: Blood triglycerides increased: 0 number (%) of patients
  treatment-related TEAE: Cystitis, noninfectious: 0 number (%) of patients
  treatment-related TEAE: Duodenogastric reflux: 0 number (%) of patients
  treatment-related TEAE: Ear and labyrinth disorders: 0 number (%) of patients
  treatment-related TEAE: Gastrointestinal disorders: 1 (6.7) number (%) of patients
  treatment-related TEAE: Gastrointestinal pain: 0 number (%) of patients
  treatment-related TEAE: General disorders and administration site reactions: 0 number (%) of patients
  treatment-related TEAE: Gingival bleeding: 0 number (%) of patients
  treatment-related TEAE: Infections and infestations: 0 number (%) of patients
  treatment-related TEAE: Laboratory findings: 0 number (%) of patients
  treatment-related TEAE: Lipase increased: 0 number (%) of patients
  treatment-related TEAE: Musculoskeletal and connective tissue disorders: 0 number (%) of patients
  treatment-related TEAE: Nervous system disorders: 0 number (%) of patients
  treatment-related TEAE: Renal and urinary disorders: 0 number (%) of patients
RA patients; 300 mg once daily
  treatment-related TEAE: Abdominal discomfort: 0 number (%) of patients
  treatment-related TEAE: Abdominal pain, upper: 0 number (%) of patients
  treatment-related TEAE: Aspartate aminotransferase increased: 0 number (%) of patients
  treatment-related TEAE: Blood amylase increased: 0 number (%) of patients
  treatment-related TEAE: Blood and lymphatic system disorders: 0 number (%) of patients
  treatment-related TEAE: Blood triglycerides increased: 0 number (%) of patients
  treatment-related TEAE: Cystitis, noninfectious: 1 (5.0) number (%) of patients
  treatment-related TEAE: Duodenogastric reflux: 0 number (%) of patients
  treatment-related TEAE: Ear and labyrinth disorders: 0 number (%) of patients
  treatment-related TEAE: Gastrointestinal disorders: 2 (10.0) number (%) of patients
  treatment-related TEAE: Gastrointestinal pain: 1 (5.0) number (%) of patients
  treatment-related TEAE: General disorders and administration site reactions: 0 number (%) of patients
  treatment-related TEAE: Gingival bleeding: 0 number (%) of patients
  treatment-related TEAE: Laboratory findings: 0 number (%) of patients
  treatment-related TEAE: Lipase increased: 0 number (%) of patients
  treatment-related TEAE: Musculoskeletal and connective tissue disorders: 0 number (%) of patients
  treatment-related TEAE: Nervous system disorders: 0 number (%) of patients
  treatment-related TEAE: Renal and urinary disorders: 1 (5.0) number (%) of patients
[4]
  PK half‐life: ~7 h

From article PMC5656813 (Arthritis & Rheumatology (Hoboken, N.j.), 2017)
